Assays:
Type in all cases: functional, organism-based
Details in all cases: Enterovirus C
[1] = tested on: Poliovirus 1; experiment: Antiviral activity against Poliovirus Sabin 1 infected in human HeLa cells assessed as reduction in virus-induced cytopathic effect after 72 hrs by crystal violet staining-based assay
Procedure, shortened: (§1)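 HeLa cells grown in MEM-10% FBS, seeded at 2x10^5 cells/mL in MEM-2% FBS and preincubated 24 h at 37°C, 5% CO2. Compound and virus were cross-titrated […] compound in 0.5 log10 steps (7-point curves), with duplicate wells and three replicate tests per virus. After 72 h at 37°C, cells were crystal violet stained and read at 590 nm. EC50 came from a four-parameter fit; if all virus dilutions gave >80% monolayer destruction, the value was […].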

[2] = tested on: Poliovirus 2; experiment: Antiviral activity against Poliovirus Sabin 2 infected in human HeLa cells assessed as reduction in virus-induced cytopathic effect after 72 hrs by crystal violet staining-based assay; procedure, shortened: as §1
[3] = tested on: Poliovirus 3; experiment: Antiviral activity against Poliovirus Sabin 3 infected in human HeLa cells assessed as reduction in virus-induced cytopathic effect after 72 hrs by crystal violet staining-based assay
Procedure, shortened: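 HeLa cells grown in MEM-10% FBS, seeded at 2x10^5 cells/mL in MEM-2% FBS and held 24 h at 37°C, 5% CO2. Compound and virus were cross-titrated together on the cells starting at 10 µM compound, in 0.5 log10 steps, duplicate wells, three replicate tests per virus. Incubated 72 h at 37°C, stained with crystal violet, A590 read. EC50 from four-parameter fit.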

| Structure (SMILES) | EC50 [1] | EC50 [2] | EC50 [3] |
| --- | --- | --- | --- |
| COc1ccc(OCc2ccc(COc3c(Cl)cccc3Cl)cc2)c(Cl)c1 | 17 nM | 16 nM | 20 nM |
| Cc1ccc(C(=O)CCCCOc2ccc(C3=N[C@H](C)CO3)cc2)s1 | > 100000 nM | 417 nM | 1320 nM |
| CCOC(=O)c1ccc(OCCC2CCN(c3ccc(C)nn3)CC2)cc1 [PIRODAVIR] | 4.5 nM | 5 nM | 8 nM |
| Cc1ccc(C(=O)CCCCSc2ccc(C3=N[C@H](C)CO3)cc2)s1 | 169 nM | 302 nM | 530 nM |
| C#CC[C@@H](C(=O)N[C@H](/C=C/C(=O)OCC)C[C@@H]1CCNC1=O)n1cccc(NC(=O)c2cc(C)on2)c1=O [IMOCITRELVIR] | 173 nM | 305 nM | 137 nM |
| Cc1ccc(C(=O)c2cccc(CSc3ccc(C4=NCCO4)cc3)c2)s1 | > 10000 nM | > 10000 nM | > 10000 nM |
| Cc1ccc(C(=O)CCCCCc2ccc(C3=NCCO3)cc2)s1 | > 10000 nM | 9270 nM | 9070 nM |
| N#Cc1ccc(NC(=O)c2cc3n(n2)C(C(F)(F)F)CC(c2cccs2)N3)cc1 (stereo unspecified) | 10 nM | 26 nM | 218 nM |
| Cc1ccc(C(=O)CCCCS(=O)(=O)c2ccc(C3=NCCO3)cc2)s1 | > 10000 nM | > 10000 nM | > 10000 nM |
| Cc1ccc(C(=O)c2cccc(COc3ccc(C4=NCCO4)cc3)c2)s1 | > 10000 nM | > 10000 nM | > 10000 nM |
| Cc1ccc(C(=O)CCCC#Cc2ccc(C3=NCCO3)cc2)s1 | > 10000 nM | 9090 nM | 9160 nM |
| Cc1ccc(C(=O)CCCC[S+]([O-])c2ccc(C3=NCCO3)cc2)s1 (racemic) | > 10000 nM | > 10000 nM | > 10000 nM |
